According to ChEMBL document CHEMBL3351575, “Halogenated diarylacetylenes repress c-myc expression in cancer cells” (Bioorg Med Chem Lett, 2014):
The source made the active and inactive calls. The calls are words filed in the database; no cut-off is given here.

Experiments:
Type in all cases: functional, cell-based
LS174T [1] = test: Inhibition of c-myc expression in human LS 174T cells at 1 uM after 36 hrs by Western blotting analysis
Outline: (§1)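 LS174T colon cancer cells exposed to each diarylacetylene at 1 μM for 36 h, alongside a DMSO vehicle control and a reference compound; cell lysates then probed by western blot, with β-tubulin as the loading control.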

LS174T [2] = test: Induction of p21([…]/Cip1) expression in human LS 174T cells at 1 uM after 36 hrs by Western blotting analysis; outline: as §1
[3] = Antiproliferative activity against human LS 174T cells after 4 days by Vi-Cell cell viability analyzer; conditions: LS174T, 96 h

| SMILES | inhibition (LS174T [1]) | Activity (LS174T [2]) | IC50 [3] [nM] |
| --- | --- | --- | --- |
| CNc1ccc(C#Cc2c(F)cccc2F)cc1 | Active | Active | 23 |
| CN(C)c1ccc(C#Cc2cc(F)cc(F)c2)cc1 | – | – | > 3000 |
| CN(C)c1ccc(C#Cc2cccc(F)c2)cc1 | Active | Active | > 3000 |
| Nc1ccc(C#Cc2c(F)cccc2F)cc1 | – | – | 55 |
| CN(C)c1ccc(C#Cc2cc(F)ccc2F)cc1 | – | – | 55 |
| CN(C)c1ccc(/C=C/c2c(F)cccc2F)cc1 | Active | Active | 59 |
| CN(C)c1ccc(C#Cc2ccc(F)cc2)cc1 | Active | Active | > 3000 |
| CN(C)c1ccc(C#Cc2ccc(F)cc2F)cc1 | – | – | 56 |
| CN(C)c1ccc(C#Cc2ccccc2Cl)cc1 | Active | Active | 31 |
| CN(C)c1ccc(C#Cc2cccc(F)c2F)cc1 | – | – | 119 |
| CN(C)c1ccc(C#Cc2c(F)cccc2F)cc1 | Active | Active | 23 |
| CN(C)c1ccc(C#Cc2ccccc2F)cc1 | Active | Active | 39 |
| CN(C)c1ccc(C#Cc2ccc(F)c(F)c2)cc1 | Active | Active | > 3000 |
| CN(C)c1ccc(C#Cc2c(Cl)cccc2Cl)cc1 | Active | Active | 52 |
| CN(C)c1ccc(C#Cc2c(F)cccc2Cl)cc1 | Active | Active | 19 |
| CN(C)c1ccc(C#Cc2ccccc2)cc1 | Active | Active | > 3000 |
